KCNK3 inh: human KCNK3 channel inhibition, primary screen | O14649 | CHO-KCNK3 thallium flux, FluxOR fluorescence; active compounds read low | B-score at 10 µM | actives 0.84% (n = 340,000) | AID 602410;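 active means B-score under library mean minus 4 SD, starting fluorescence ratio at most library mean plus 5 SD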;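 further: more negative B-score means stronger inhibition of thallium flux through KCNK3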
KCNK9 inh: inhibitors of human KCNK9 two-pore domain potassium channel; Q9NPC2; HEK293 KCNK9, FluxOR thallium flux fluorescence; active compounds read low; B-score at 10 µM; actives 1.2% (n = 310,000);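 active means ratio B-score over 3 SD below the library mean, with starting fluorescence within 5 SD of its mean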;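 further: negative B-score means less thallium flux so channel inhibition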
hERG protect: shields human hERG channel from block by proarrhythmic agents | Q12809 | CHO-hERG, FluxOR thallium flux, dofetilide IC70 present | activation (rescue from dofetilide block), less the hit threshold, % at 10 µM | actives 0.51% (n = 310,000);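 active means activation above the mean of controls blocked by dofetilide plus 5 SD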;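 further: thallium influx through hERG after potassium depolarization seen as dye fluorescence rise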
KCNQ1 act: potentiators or activators of human KCNQ1 potassium channel; CHO-K1 KCNQ1, thallium flux FluxOR fluorescence; active compounds read high; B-score at 10 µM; actives 0.35% (n = 310,000);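 active means fluorescence ratio B-score, a plate-corrected score, at least three library SD, with initial intensity B-score within 5 SD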
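Doses: Single concentration per compound, DMSO matched to controls | Test system: KCNQ1-transfected CHO-K1 cells | Timing: 90 min dye loading and 20 min compound exposure, both at room temperature | Measured by: Kinetic FluxOR thallium fluorescence, 10-s 1-Hz baseline, 110-s post-stimulus read | Medium: Assay buffer with matched DMSO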
Kir21 block: blocks the mouse Kir2.1 inward-rectifier potassium channel; AID 1672; B-score at 10 µM; actives 0.85% (n = 310,000); P35561; HEK293-Kir2.1, FluxOR thallium flux fluorescence; active compounds read low;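 active means fluorescence ratio B-score at or below minus 3 SD of library scores, with starting-brightness B-score within 2 SD, cut at about -4.2 in these data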;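 further: channel flux triggered by added potassium and thallium sulfate stimulus; B-score of peak minus minimum fluorescence over baseline after thallium stimulus; more negative B-score means stronger Kir2.1 block with less thallium influx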
KCNQ1 block: human KCNQ1 channel inhibition; actives 1.3% (n = 310,000); B-score at 10 µM; CHO-K1 KCNQ1, FluxOR thallium flux fluorescence; active compounds read high; P51787;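 active means compounds whose thallium flux B-score, printed positive for inhibition, exceeds three library SD while starting fluorescence stays within three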;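 further: channel opened by potassium depolarization with thallium stimulus after 20 min compound exposure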
KCNK9 block conf: human KCNK9 inhibitor confirmation; shares compounds with KCNK9 inh; HEK293 KCNK9 cells, FluxOR thallium flux fluorescence; inhibition, % at 10 µM; actives 43% (n = 4,900); AID 492992;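 active means thallium signal inhibited by more than 5 SD of the compound-free buffer control wells, on both duplicate plates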
Kir2-1 spec: mouse Kir2.1 off-target activity of KCNK9 modulators | AID 492993 | shares compounds with KCNK9 inh | actives 4% (n = 4,900) | Kir2.1 cells, FluxOR thallium flux fluorescence | inhibition, % at 10 µM;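 active means thallium signal drop more than 5 SD beyond the mean of the no-compound control wells, seen in both duplicate plates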;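 further: signal is fluorescence rise after thallium addition divided by baseline fluorescence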
KCNK9 uninduced: second counter-screen for KCNK9 modulators: effect in non-induced cells. shares compounds with KCNK9 inh. non-induced KCNK9-HEK293, FluxOR thallium flux. inhibition, % at 10 µM. actives 40% (n = 4,900). AID 492997;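 active means thallium signal drop beyond 5 SD of the untreated control mean, on both duplicate plates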
Numbers stand for hits. An excerpt weighted towards active compounds, which were near 3.7% of everything screened.

Results for O=C(COc1ccc(Cl)cc1)N(Cc1ccc(F)cc1)C1CCS(=O)(=O)C1 (stereo unspecified) ?
KCNK3 inh: inactive; KCNK9 inh: inactive; hERG protect: inactive; KCNQ1 act: inactive; Kir21 block: inactive; KCNQ1 block: inactive

Results for COc1ccc(CNCCc2ccccc2)cc1OCC(N)=O ?
KCNK3 inh: inactive; KCNK9 inh: inactive; hERG protect: inactive; KCNQ1 act: inactive; Kir21 block: inactive; KCNQ1 block: inactive

Results for COc1ccc(OC)c(C(=O)c2ccc(C(=O)Nc3ccc(NC(C)=O)cc3)cc2)c1 ?
KCNK3 inh: inactive; KCNK9 inh: inactive; hERG protect: inactive; KCNQ1 act: inactive; Kir21 block: inactive; KCNQ1 block: inactive

What do the screens show for `O=C(CS(=O)c1ccc(Br)cc1)N1CCOCC1` (stereo unspecified)?
KCNK3 inh: inactive; KCNK9 inh: inactive; hERG protect: inactive; KCNQ1 act: inactive; Kir21 block: inactive; KCNQ1 block: inactive

How did CCOc1ccccc1NC(=O)c1cc(CC(C)C)oc1C do in these assays?
KCNK3 inh: inactive; KCNK9 inh: -18; hERG protect: inactive; KCNQ1 act: inactive; Kir21 block: inactive; KCNQ1 block: inactive; KCNK9 block conf: 62%; Kir2-1 spec: inactive; KCNK9 uninduced: 43%

Results for NS(=O)(=O)c1ccc(CCNC/C=C/c2ccccc2)cc1 ?
KCNK3 inh: inactive; KCNK9 inh: inactive; hERG protect: inactive; KCNQ1 act: inactive; Kir21 block: inactive; KCNQ1 block: inactive

How did Cc1ccc(C2CC2C(=O)NNC(=S)Nc2ccc(Cl)cc2)cc1 (stereo unspecified) do in these assays?
KCNK3 inh: inactive; KCNK9 inh: inactive; hERG protect: inactive; KCNQ1 act: inactive; Kir21 block: inactive; KCNQ1 block: 10; KCNK9 block conf: inactive; Kir2-1 spec: inactive; KCNK9 uninduced: inactive

Results for O=C(NCCNc1ccc([N+](=O)[O-])cc1C(F)(F)F)c1cccc(F)c1 ?
KCNK3 inh: inactive; KCNK9 inh: inactive; hERG protect: inactive; KCNQ1 act: inactive; Kir21 block: inactive; KCNQ1 block: inactive; KCNK9 block conf: inactive; Kir2-1 spec: inactive; KCNK9 uninduced: inactive

How did Cc1ccc(S(=O)(=O)NCC(=O)OCCOc2cccc(Cl)c2)cc1 do in these assays?
KCNK3 inh: inactive

Results for COc1cccc(CC2(CO)CCCN(Cc3sc(N4CCCC4)nc3Cl)C2)c1 (stereo unspecified) ?
KCNK3 inh: inactive; KCNK9 inh: inactive; hERG protect: inactive; KCNQ1 act: inactive; Kir21 block: inactive; KCNQ1 block: inactive; KCNK9 block conf: inactive; Kir2-1 spec: inactive; KCNK9 uninduced: inactive

What do the screens show for `NC(=O)c1cc(S(=O)(=O)Nc2ccc(OC(F)(F)F)cc2)cs1`?
KCNK3 inh: inactive; KCNK9 inh: inactive; hERG protect: inactive; KCNQ1 act: inactive; Kir21 block: inactive; KCNQ1 block: inactive

How did COC(=O)CSc1nnc(-c2ccccc2OC)o1 do in these assays?
KCNK3 inh: inactive; KCNK9 inh: inactive; hERG protect: inactive; KCNQ1 act: inactive; Kir21 block: inactive; KCNQ1 block: inactive

How did Fc1ccc(Cn2nnnc2C(c2ccc(Cl)cc2)N2CCSCC2)cc1 (stereo unspecified) do in these assays?
KCNK3 inh: inactive; KCNK9 inh: -9.4; hERG protect: inactive; KCNQ1 act: inactive; Kir21 block: inactive; KCNQ1 block: inactive; KCNK9 block conf: 40%; Kir2-1 spec: inactive; KCNK9 uninduced: 44%

Screening data deposited in PubChem BioAssay by Johns Hopkins Ion Channel Center.
